Source: ChEMBL document CHEMBL1153591, “Exploring bis-(indolyl)methane moiety as an alternative and innovative CAP group in the design of histone deacetylase (HDAC) inhibitors” (Bioorg Med Chem Lett, 2009)

Key:
NCI-H460 = test: Cytotoxicity against human H460 cells after 24 hrs by sulforhodamine B assay; type: functional, cell-based; details: NCI-H460, 24 h
HCT-116 = test: Cytotoxicity against human HCT116 cells after 24 hrs by sulforhodamine B assay; type: functional, cell-based; details: HCT-116, 24 h
Histone deacetylase 1 = Histone deacetylase 1 (Homo sapiens, UniProt Q13547); test: Inhibition of human HDAC1 by fluorimetry
Outline: (§1)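 Each purified single HDAC isoform incubated with fluorogenic substrate, a p53 fragment (residues […], Arg-His-Lys-Lys(Ac)) carrying an ε-acetylated lysine; deacetylation releases fluorophore, read by fluorimeter. Compounds tested as 10 doses, 1:3 serial dilution starting from 50 µM solution. IC50 from dose-response inhibition curves; trichostatin A as reference compound.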

Histone deacetylase 2 = Histone deacetylase 2 (Homo sapiens, UniProt Q92769); test: Inhibition of human HDAC2 by fluorimetry; outline: as §1
Histone deacetylase 3 = Histone deacetylase 3 (Homo sapiens, UniProt O15379); test: Inhibition of human HDAC3 by fluorimetry; outline: as §1
Histone deacetylase 4 = Histone deacetylase 4 (Homo sapiens, UniProt P56524); test: Inhibition of human HDAC4 by fluorimetry; outline: as §1
Histone deacetylase 5 = Histone deacetylase 5 (Homo sapiens, UniProt Q9UQL6); test: Inhibition of human HDAC5 by fluorimetry; outline: as §1
[1] = molecular target: T1, Protein deacetylase HDAC6 (Homo sapiens, UniProt Q9UBN7); test: Inhibition of human HDAC6 by fluorimetry; outline: as §1
T1 sequence (Q9UBN7 whole entry): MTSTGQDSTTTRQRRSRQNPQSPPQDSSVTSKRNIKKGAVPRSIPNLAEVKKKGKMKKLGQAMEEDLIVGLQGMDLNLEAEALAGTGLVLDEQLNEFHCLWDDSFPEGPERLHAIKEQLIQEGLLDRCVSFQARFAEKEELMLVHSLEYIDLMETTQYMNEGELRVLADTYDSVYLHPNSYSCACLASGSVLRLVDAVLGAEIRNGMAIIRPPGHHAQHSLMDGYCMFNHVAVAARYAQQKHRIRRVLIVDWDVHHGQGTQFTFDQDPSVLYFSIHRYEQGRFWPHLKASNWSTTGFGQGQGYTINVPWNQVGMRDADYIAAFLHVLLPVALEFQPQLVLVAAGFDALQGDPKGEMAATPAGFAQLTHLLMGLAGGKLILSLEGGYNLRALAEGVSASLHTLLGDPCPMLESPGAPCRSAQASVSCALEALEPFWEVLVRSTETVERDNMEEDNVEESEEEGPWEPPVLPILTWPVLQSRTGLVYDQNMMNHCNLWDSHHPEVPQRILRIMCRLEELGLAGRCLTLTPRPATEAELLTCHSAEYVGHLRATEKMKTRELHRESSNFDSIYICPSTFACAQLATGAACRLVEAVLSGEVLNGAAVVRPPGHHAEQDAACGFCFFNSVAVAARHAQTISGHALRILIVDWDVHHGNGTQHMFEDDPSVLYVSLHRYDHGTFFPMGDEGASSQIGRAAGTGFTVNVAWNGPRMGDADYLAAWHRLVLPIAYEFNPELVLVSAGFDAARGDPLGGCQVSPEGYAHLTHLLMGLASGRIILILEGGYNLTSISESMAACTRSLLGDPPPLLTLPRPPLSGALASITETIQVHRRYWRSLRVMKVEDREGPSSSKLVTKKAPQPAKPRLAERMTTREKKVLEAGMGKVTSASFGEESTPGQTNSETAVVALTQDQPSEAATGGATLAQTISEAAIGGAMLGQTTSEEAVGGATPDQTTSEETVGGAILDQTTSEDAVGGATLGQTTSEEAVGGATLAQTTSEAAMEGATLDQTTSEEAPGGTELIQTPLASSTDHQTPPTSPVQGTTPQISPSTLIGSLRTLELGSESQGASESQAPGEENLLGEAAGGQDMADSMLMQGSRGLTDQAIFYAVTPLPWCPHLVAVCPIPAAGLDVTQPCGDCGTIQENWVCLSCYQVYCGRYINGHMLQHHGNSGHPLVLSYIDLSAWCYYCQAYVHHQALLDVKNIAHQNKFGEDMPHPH

Histone deacetylase 7 = molecular target: T2, Histone deacetylase 7 (Homo sapiens, UniProt Q8WUI4); test: Inhibition of human HDAC7 by fluorimetry
T2 sequence (Q8WUI4 whole entry): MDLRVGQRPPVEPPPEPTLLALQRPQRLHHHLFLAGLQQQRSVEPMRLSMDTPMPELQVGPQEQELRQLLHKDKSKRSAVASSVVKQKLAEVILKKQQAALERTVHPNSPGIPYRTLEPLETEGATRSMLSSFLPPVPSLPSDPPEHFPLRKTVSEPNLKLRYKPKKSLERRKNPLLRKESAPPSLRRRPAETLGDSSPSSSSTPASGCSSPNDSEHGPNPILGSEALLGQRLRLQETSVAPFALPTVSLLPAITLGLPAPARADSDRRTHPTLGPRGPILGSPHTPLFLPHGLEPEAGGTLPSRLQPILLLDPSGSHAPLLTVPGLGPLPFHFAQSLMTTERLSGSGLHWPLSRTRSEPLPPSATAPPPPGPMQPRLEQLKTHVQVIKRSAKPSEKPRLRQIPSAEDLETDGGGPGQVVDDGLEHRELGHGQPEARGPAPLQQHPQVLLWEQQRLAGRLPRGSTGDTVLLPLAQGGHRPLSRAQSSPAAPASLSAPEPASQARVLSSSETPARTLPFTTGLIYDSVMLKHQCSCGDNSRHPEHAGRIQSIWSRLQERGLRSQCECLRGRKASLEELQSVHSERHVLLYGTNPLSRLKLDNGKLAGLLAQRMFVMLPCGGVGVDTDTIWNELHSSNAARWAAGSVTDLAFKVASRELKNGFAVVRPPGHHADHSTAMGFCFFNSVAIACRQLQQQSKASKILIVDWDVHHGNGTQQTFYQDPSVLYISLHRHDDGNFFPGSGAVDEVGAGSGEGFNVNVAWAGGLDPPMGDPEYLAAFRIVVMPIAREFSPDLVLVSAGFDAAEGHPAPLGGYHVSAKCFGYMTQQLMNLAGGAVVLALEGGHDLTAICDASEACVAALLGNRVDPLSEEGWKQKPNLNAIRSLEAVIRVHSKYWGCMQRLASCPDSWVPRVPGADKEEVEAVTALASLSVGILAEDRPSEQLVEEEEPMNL

Histone deacetylase 8 = molecular target: T3, Histone deacetylase 8 (Homo sapiens, UniProt Q9BY41); test: Inhibition of human HDAC8 by fluorimetry; outline: as §1
T3 sequence (Q9BY41 whole entry): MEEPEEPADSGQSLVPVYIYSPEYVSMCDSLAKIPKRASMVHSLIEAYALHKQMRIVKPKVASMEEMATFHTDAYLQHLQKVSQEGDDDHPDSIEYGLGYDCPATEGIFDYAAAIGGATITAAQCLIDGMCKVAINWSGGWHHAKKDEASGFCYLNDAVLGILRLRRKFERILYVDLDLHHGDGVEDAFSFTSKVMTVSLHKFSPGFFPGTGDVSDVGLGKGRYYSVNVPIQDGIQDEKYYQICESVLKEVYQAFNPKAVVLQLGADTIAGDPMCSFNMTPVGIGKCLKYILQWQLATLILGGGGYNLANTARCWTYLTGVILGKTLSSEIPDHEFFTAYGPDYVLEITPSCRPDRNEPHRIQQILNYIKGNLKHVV

Histone deacetylase 9 = Histone deacetylase 9 (Homo sapiens, UniProt Q9UKV0); test: Inhibition of human HDAC9 by fluorimetry; outline: as §1
[2] = molecular target: T4, Polyamine deacetylase HDAC10 (Homo sapiens, UniProt Q969S8); test: Inhibition of human HDAC10 by fluorimetry; outline: as §1
T4 sequence (Q969S8 whole entry): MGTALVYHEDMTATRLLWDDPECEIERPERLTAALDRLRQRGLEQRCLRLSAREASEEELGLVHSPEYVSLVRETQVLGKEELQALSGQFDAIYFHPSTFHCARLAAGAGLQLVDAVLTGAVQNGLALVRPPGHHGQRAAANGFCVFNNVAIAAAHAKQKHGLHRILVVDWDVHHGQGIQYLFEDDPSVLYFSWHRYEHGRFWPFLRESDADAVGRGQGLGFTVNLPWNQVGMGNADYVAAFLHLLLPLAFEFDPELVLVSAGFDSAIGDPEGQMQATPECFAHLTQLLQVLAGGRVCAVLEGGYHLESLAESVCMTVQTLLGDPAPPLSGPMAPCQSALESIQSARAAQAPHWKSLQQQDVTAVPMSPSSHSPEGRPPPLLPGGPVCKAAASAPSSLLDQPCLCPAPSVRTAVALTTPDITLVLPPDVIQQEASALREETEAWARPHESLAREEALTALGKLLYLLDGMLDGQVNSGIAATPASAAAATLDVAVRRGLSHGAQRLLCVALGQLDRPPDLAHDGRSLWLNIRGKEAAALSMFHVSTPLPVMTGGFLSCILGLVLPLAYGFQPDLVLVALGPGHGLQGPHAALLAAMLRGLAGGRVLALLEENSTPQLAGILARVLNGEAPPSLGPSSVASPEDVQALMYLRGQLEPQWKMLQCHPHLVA

Histone deacetylase 11 = molecular target: T5, Histone deacetylase 11 (Homo sapiens, UniProt Q96DB2); test: Inhibition of human HDAC11 by fluorimetry; outline: as §1
T5 sequence (Q96DB2 whole entry): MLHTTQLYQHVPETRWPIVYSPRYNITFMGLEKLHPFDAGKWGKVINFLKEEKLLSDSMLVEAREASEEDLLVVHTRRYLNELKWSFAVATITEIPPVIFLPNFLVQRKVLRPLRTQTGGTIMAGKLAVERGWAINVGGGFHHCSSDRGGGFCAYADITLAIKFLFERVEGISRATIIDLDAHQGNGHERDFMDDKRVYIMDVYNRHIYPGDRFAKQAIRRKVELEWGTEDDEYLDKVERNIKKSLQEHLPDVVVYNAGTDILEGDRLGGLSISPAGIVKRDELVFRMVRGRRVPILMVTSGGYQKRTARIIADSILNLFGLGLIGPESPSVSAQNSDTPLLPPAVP

Chain of Histone deacetylase 2 (Q92769 whole entry): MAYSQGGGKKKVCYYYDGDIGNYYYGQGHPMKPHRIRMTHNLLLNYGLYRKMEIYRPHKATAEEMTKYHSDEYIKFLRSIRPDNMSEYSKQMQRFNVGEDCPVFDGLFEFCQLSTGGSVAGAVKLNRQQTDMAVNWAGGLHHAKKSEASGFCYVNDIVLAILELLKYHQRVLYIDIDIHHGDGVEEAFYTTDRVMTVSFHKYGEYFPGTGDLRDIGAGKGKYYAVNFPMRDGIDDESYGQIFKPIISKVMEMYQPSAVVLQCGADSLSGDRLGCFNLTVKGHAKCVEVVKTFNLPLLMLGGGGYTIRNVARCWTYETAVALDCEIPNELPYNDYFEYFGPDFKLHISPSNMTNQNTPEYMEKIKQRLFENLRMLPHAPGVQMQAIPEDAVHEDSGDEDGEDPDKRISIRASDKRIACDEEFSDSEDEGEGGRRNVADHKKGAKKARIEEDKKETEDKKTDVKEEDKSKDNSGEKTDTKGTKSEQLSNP
Chain of Histone deacetylase 4 (P56524 whole entry): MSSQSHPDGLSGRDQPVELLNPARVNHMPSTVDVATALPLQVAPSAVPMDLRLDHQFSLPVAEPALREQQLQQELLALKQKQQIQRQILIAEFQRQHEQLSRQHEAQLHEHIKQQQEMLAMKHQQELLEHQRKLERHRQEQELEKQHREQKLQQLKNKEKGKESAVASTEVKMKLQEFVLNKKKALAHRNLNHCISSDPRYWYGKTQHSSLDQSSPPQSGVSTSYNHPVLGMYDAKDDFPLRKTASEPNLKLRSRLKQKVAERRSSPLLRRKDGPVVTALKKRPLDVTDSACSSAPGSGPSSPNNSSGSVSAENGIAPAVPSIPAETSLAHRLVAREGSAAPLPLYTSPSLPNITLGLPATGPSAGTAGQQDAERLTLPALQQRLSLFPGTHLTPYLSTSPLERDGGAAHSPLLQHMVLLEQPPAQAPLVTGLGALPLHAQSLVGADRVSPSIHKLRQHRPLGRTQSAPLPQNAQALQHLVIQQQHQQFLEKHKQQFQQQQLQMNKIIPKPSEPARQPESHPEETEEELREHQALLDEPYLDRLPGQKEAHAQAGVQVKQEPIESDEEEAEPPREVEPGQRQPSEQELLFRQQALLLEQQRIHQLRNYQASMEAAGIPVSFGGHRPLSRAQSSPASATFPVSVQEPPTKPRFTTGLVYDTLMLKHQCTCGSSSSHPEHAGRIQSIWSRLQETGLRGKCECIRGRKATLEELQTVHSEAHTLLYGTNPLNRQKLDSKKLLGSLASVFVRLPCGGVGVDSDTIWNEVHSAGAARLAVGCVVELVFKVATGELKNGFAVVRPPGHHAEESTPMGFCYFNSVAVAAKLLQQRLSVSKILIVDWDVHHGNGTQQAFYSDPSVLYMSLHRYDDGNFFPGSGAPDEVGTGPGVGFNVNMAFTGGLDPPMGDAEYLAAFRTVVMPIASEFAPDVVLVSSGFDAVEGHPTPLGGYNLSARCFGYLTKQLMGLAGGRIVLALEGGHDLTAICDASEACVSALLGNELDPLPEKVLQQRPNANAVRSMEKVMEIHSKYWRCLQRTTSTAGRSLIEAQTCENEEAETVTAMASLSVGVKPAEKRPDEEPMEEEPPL
Chain of Histone deacetylase 1 (Q13547 whole entry, the tested form may be a part, canonical isoform): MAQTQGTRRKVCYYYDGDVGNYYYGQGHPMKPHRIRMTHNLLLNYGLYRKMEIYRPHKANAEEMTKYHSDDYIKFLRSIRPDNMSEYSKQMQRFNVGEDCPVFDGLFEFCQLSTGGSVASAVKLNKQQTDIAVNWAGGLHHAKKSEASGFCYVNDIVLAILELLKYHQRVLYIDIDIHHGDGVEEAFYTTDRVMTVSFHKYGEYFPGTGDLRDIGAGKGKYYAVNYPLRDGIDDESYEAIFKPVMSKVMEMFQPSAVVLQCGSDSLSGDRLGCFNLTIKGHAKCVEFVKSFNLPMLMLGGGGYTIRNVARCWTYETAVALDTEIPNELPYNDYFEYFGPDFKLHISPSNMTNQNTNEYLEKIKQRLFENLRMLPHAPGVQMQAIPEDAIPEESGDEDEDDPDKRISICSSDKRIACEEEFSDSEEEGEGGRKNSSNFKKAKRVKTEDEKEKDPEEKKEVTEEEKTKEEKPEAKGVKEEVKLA
Chain of Histone deacetylase 3 (O15379 whole entry): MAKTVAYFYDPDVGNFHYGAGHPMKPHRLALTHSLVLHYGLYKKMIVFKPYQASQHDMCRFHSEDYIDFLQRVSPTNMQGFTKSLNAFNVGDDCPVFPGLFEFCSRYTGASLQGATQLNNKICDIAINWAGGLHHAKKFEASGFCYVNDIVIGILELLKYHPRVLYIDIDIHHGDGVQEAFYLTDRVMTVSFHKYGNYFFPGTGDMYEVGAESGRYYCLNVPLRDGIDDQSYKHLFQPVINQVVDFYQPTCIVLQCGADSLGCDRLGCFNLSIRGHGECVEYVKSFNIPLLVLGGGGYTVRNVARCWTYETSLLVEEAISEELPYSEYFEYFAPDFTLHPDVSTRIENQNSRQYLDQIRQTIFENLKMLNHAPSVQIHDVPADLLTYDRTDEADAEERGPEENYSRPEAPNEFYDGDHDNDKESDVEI
Chain of Histone deacetylase 9 (Q9UKV0 whole entry): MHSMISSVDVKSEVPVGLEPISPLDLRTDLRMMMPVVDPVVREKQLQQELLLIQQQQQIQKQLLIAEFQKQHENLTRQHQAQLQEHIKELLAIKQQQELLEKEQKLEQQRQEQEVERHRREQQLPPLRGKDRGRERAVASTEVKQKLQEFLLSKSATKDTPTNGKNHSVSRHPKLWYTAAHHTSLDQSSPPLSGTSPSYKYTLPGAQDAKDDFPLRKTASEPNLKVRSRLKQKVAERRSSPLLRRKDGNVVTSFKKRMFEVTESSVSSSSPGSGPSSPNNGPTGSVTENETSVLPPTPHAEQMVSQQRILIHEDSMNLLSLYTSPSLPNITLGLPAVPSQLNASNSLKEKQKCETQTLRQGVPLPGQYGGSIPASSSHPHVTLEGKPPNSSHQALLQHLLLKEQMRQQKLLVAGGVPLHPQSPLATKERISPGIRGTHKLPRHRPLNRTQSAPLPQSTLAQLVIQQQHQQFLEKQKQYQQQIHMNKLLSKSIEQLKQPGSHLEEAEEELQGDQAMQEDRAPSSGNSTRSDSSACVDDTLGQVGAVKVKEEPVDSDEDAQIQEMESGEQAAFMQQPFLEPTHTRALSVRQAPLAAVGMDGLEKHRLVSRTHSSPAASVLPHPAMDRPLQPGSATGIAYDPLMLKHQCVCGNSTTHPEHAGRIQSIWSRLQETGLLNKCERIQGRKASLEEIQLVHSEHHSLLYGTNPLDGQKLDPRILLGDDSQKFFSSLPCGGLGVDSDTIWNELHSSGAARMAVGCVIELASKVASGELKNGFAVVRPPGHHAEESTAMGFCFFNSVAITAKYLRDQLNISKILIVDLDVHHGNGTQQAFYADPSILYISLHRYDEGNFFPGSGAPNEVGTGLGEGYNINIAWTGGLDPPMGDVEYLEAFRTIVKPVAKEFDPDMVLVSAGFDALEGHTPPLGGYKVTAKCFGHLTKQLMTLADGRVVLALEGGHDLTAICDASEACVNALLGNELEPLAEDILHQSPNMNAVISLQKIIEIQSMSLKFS
Chain of Histone deacetylase 5 (Q9UQL6 whole entry): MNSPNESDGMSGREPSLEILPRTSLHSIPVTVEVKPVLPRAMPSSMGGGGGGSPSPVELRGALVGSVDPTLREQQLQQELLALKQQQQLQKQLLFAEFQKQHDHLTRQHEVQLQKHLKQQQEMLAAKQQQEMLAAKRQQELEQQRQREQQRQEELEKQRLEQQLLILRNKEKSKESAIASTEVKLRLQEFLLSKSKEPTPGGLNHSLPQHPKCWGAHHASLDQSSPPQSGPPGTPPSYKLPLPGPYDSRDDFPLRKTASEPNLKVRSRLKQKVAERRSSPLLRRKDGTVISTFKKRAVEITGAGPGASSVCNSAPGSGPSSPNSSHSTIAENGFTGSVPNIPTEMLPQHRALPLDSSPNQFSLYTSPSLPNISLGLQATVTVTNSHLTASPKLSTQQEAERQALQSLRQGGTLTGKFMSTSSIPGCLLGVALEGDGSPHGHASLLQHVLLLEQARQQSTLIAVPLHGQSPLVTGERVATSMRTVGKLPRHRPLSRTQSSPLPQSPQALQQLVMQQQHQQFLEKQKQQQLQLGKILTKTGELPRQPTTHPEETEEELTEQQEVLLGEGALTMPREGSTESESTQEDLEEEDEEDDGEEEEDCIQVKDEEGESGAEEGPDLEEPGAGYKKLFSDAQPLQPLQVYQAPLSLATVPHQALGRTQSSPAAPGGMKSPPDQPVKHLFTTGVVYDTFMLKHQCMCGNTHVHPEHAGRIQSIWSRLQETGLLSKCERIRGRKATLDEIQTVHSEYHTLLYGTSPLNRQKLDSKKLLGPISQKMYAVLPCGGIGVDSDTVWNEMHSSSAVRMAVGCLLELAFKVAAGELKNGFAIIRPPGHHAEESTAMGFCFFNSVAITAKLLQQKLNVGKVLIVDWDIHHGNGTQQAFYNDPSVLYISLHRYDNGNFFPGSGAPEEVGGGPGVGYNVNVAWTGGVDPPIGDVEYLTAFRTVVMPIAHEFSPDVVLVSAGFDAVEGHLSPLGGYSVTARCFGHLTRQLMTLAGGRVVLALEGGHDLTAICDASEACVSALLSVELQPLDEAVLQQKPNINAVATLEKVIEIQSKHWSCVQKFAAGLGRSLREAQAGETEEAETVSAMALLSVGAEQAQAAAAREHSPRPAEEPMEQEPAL

SMILES | IC50 (NCI-H460) [nM] | IC50 (HCT-116) [nM] | IC50 (Histone deacetylase 1) [nM] | IC50 (Histone deacetylase 2) [nM] | IC50 (Histone deacetylase 3) [nM] | IC50 (Histone deacetylase 4) [nM] | IC50 (Histone deacetylase 5) [nM] | IC50 [1] [nM] | IC50 (Histone deacetylase 7) [nM] | IC50 (Histone deacetylase 8) [nM] | IC50 (Histone deacetylase 9) [nM] | IC50 [2] [nM] | IC50 (Histone deacetylase 11) [nM]
Cc1[nH]c2ccccc2c1C(CCCCCC(=O)NO)c1c(C)[nH]c2ccccc12 | 4300 | 3200 | – | – | – | – | – | – | – | – | – | – | –
O=C(CCCCCCC(c1c[nH]c2ccccc12)c1c[nH]c2ccccc12)NO | 2700 | 3500 | – | – | – | – | – | – | – | – | – | – | –
Cc1ccc2[nH]cc(C(CCCCCC(=O)NO)c3c[nH]c4ccc(C)cc34)c2c1 | 510 | 270 | – | – | – | – | – | – | – | – | – | – | –
O=C(/C=C/c1ccc(C(c2c[nH]c3ccccc23)c2c[nH]c3ccccc23)cc1)NO | 2600 | 2600 | 4800 | 3900 | 440 | 4800 | 4900 | 4900 | 4200 | 730 | 3300 | 4700 | 410
CCc1cccc2c(C(CCCCCC(=O)NO)c3c[nH]c4c(CC)cccc34)c[nH]c12 | 4800 | 3500 | – | – | – | – | – | – | – | – | – | – | –
CN(O)C(=O)CCCCCC(c1cn(C)c2ccccc12)c1cn(C)c2ccccc12 | > 20000 | > 20000 | – | – | – | – | – | – | – | – | – | – | –
O=C(CCCCCC(c1c[nH]c2ccccc12)c1c[nH]c2ccccc12)NO | 1200 | 600 | 730 | 2000 | 350 | 1300 | 590 | 6 | – | 240 | 640 | 870 | 430
Nc1ccccc1NC(=O)CCCCCC(c1c[nH]c2ccccc12)c1c[nH]c2ccccc12 | > 20000 | 16500 | 21000 | 1100 | 260 | 150000 | 28000 | – | – | 74000 | 50000 | 73000 | 5800
O=C(CCCCCC(c1cc2ccccc2[nH]1)c1c[nH]c2ccccc12)NO (stereo not given) | 820 | 840 | – | – | – | – | – | – | – | – | – | – | –
CN(O)C(=O)CCCCCC(c1c[nH]c2ccccc12)c1c[nH]c2ccccc12 | > 20000 | > 20000 | – | – | – | – | – | – | – | – | – | – | –
